# According to article PMC3204787 (Biochemistry, 2011):
# Tests used:
# HIV-1 RT M184V [1] = biological target: T1, HIV-1 RT M184V (Human immunodeficiency virus type 1 group M subtype B, UniProt P03366, M783V); assay: Steady-state kinetics of polymerization, M184V mutant; format: biochemical; conditions: 25°C
# HIV-1 RT Q91A+M184V [2] = biological target: T2, HIV-1 RT Q91A+M184V (Human immunodeficiency virus type 1 group M subtype B, UniProt P03366, M783V/Q690A); assay: Steady-state kinetics of polymerization, Q91A+M184V mutant; format: biochemical; conditions: Q91A+M184V, 25°C
# HIV-1 RT Q91N+M184V [3] = biological target: T3, HIV-1 RT Q91N+M184V (Human immunodeficiency virus type 1 group M subtype B, UniProt P03366, M783V/Q690N); assay: Steady-state kinetics of polymerization, Q91N+M184V mutant; format: biochemical; conditions: 25°C
# Procedure, shortened: (§1)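 Run at 25 °C with 40 nM mutant RT and 100 nM poly rA.dT18 or poly rC.dG18, each prepared by annealing equimolar template and primer at 20 μM. Buffer was 50 mM Tris-HCl pH 7.5, 2 mM MgCl2, 1 mM DTT and 100 μg/mL BSA. Complementary dTTP or dGTP was varied, with [3H]dTTP specific activity set using unlabeled dTTP. Reactions were started with MgCl2 and stopped with ice-cold 5% TCA at set times, then filtered and scintillation-counted. Km and Vmax came from Eadie-Hofstee plots of initial velocities; kcat = Vmax/[E].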
# HIV-1 RT Q91N [4] = biological target: T4, HIV-1 RT Q91N (Human immunodeficiency virus type 1 group M subtype B, UniProt P03366, Q690N); assay: Steady-state kinetics of polymerization, Q91N mutant; format: biochemical
# Procedure, shortened: as §1
# HIV-1 RT Q91A [5] = biological target: T5, HIV-1 RT Q91A (Human immunodeficiency virus type 1 group M subtype B, UniProt P03366, Q690A); assay: Steady-state kinetics of polymerization, Q91A mutant; format: biochemical; conditions: Q91A, 25°C
# wild type HIV-1 RT [6] = biological target: T6, wild type HIV-1 RT (Human immunodeficiency virus type 1 group M subtype B, UniProt P03366); assay: Steady-state kinetics of polymerization, wild-type enzyme; format: biochemical; conditions: WT, 25°C
# HIV-1 RT Q91A+M184V [7] = assay: Steady-state kinetics of polymerization, Q91A+M184V mutant; format: biochemical, human immunodeficiency virus type 1; conditions: Q91A/M184V vs wild type; poly-rA.dT18 template, dTTP
# HIV-1 RT Q91A [8] = assay: Steady-state kinetics of polymerization, Q91A mutant; format: biochemical, human immunodeficiency virus type 1; conditions: Q91A vs wild type; poly-rA.dT18 template, dTTP
# HIV-1 RT Q91N+M184V [9] = biological target: T3, HIV-1 RT Q91N+M184V; assay: Inhibition of reverse transcription by ddNTP inhibitors, Q91N+M184V mutant; format: biochemical; conditions: for Ki: 37 °C 3 min; for IC50: IC50=Ki(1+[S]/Km)
# Procedure, shortened: (§2)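 Recombinant heterodimeric HIV-1 RT (p66 with N-terminally His-tagged p51), mutation present in both subunits, used at 10 nM. The enzyme was preincubated with 100 nM poly rA.dT18 or poly rC-dG18 for 2 min at 25 °C. Synthesis was started with Mg-complexed 10 μM [3H]dTTP or dGTP (1 μCi per assay) plus varied ddTTP or ddGTP, then run 3 min at 37 °C. Reactions were stopped with cold 5% TCA/5 mM PPi, collected on GF/B filters and counted by scintillation. Ki came from percent inhibition using the competitive-inhibitor equation; IC50 = Ki(1+[S]/Km). Three independent experiments.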
# wild type HIV-1 RT [10] = biological target: T6, wild type HIV-1 RT; assay: Inhibition of reverse transcription by ddNTP inhibitors, wild-type enzyme; format: biochemical; conditions: WT; for Ki: 37 °C 3 min; for IC50: IC50=Ki(1+[S]/Km)
# HIV-1 RT M184V [11] = biological target: T1, HIV-1 RT M184V; assay: Inhibition of reverse transcription by ddNTP inhibitors, M184V mutant; format: biochemical; conditions: for Ki: 37 °C 3 min; for IC50: IC50=Ki(1+[S]/Km)
# HIV-1 RT Q91A+M184V [12] = biological target: T2, HIV-1 RT Q91A+M184V; assay: Inhibition of reverse transcription by ddNTP inhibitors, Q91A+M184V mutant; format: biochemical; conditions: for Ki: 37 °C 3 min; for IC50: IC50=Ki(1+[S]/Km)
# HIV-1 RT Q91N [13] = biological target: T4, HIV-1 RT Q91N; assay: Inhibition of reverse transcription by ddNTP inhibitors, Q91N mutant; format: biochemical; conditions: for Ki: 37 °C 3 min; for IC50: IC50=Ki(1+[S]/Km)
# Procedure, shortened: as §2
# HIV-1 RT Q91A [14] = biological target: T5, HIV-1 RT Q91A; assay: Inhibition of reverse transcription by ddNTP inhibitors, Q91A mutant; format: biochemical; conditions: for Ki: 37 °C 3 min; for IC50: IC50=Ki(1+[S]/Km)
# [15] = Poly rC.dG18 template-primer, dGTP substrate
# [16] = Poly rA.dT18 template-primer, dTTP substrate
# [17] = poly rC-dG18 100 nM, dGTP 10 μM
# [18] = poly rA.dT18 100 nM, dTTP 10 μM
smiles,measurement,setting,value
Nc1nc2c(ncn2[C@H]2C[C@H](O)[C@@H](COP(=O)(O)OP(=O)(O)OP(=O)(O)O)O2)c(=O)[nH]1 [dGTP],KmdGTP,HIV-1 RT M184V [1]; Poly rC.dG18 template-primer,8.0 ± 2.2 µM
same,Kcat,HIV-1 RT M184V [1]; [15],0.08 ± 0.011 s⁻¹
same,KmdGTP,HIV-1 RT Q91A+M184V [2]; Poly rC.dG18 template-primer,57.0 ± 5.0 µM
same,Kcat,HIV-1 RT Q91A+M184V [2]; [15],0.06 ± 0.010 s⁻¹
same,KmdGTP,HIV-1 RT Q91N+M184V [3]; Poly rC.dG18 template-primer,8.0 ± 1.8 µM
same,Kcat,HIV-1 RT Q91N+M184V [3]; [15],0.04 ± 0.012 s⁻¹
same,decrease in catalytic efficiency,"HIV-1 RT Q91N [4]; Q91N vs wild type, poly rC template, range given jointly for Q91N and Q91N/M184V",5–10 fold
same,KmdGTP,"HIV-1 RT Q91N [4]; Q91N, Poly rC.dG18 template-primer, 25°C",8.0 ± 2.1 µM
same,Kcat,"HIV-1 RT Q91N [4]; Q91N, Poly rC.dG18 template-primer, dGTP substrate, 25°C",0.02 ± 0.002 s⁻¹
same,KmdGTP,HIV-1 RT Q91A [5]; Poly rC.dG18 template-primer,25.0 ± 4.0 µM
same,Kcat,HIV-1 RT Q91A [5]; [15],0.02 ± 0.006 s⁻¹
same,KmdGTP,wild type HIV-1 RT [6]; Poly rC.dG18 template-primer,6.0 ± 1.4 µM
same,Kcat,wild type HIV-1 RT [6]; [15],0.15 ± 0.019 s⁻¹
Cc1cn([C@H]2C[C@H](O)[C@@H](COP(=O)(O)OP(=O)(O)OP(=O)(O)O)O2)c(=O)[nH]c1=O [dTTP],KmdTTP,HIV-1 RT M184V [1]; Poly rA.dT18 template-primer,3.5 ± 1.2 µM
same,Kcat,HIV-1 RT M184V [1]; [16],0.53 ± 0.12 s⁻¹
same,KmdTTP,HIV-1 RT Q91A+M184V [2]; Poly rA.dT18 template-primer,37.0 ± 4.0 µM
same,Kcat,HIV-1 RT Q91A+M184V [2]; [16],0.23 ± 0.07 s⁻¹
same,decrease in the catalytic efficiency,HIV-1 RT Q91A+M184V [7],43 fold
same,KmdTTP,HIV-1 RT Q91N+M184V [3]; Poly rA.dT18 template-primer,5.0 ± 1.0 µM
same,Kcat,HIV-1 RT Q91N+M184V [3]; [16],0.27 ± 0.11 s⁻¹
same,KmdTTP,"HIV-1 RT Q91N [4]; Q91N, Poly rA.dT18 template-primer, 25°C",7.0 ± 1.5 µM
same,Kcat,"HIV-1 RT Q91N [4]; Q91N, Poly rA.dT18 template-primer, dTTP substrate, 25°C",0.25 ± 0.08 s⁻¹
same,KmdTTP,HIV-1 RT Q91A [5]; Poly rA.dT18 template-primer,30.0 ± 3.5 µM
same,Kcat,HIV-1 RT Q91A [5]; [16],0.10 ± 0.03 s⁻¹
same,decrease in the catalytic efficiency,HIV-1 RT Q91A [8],21 fold
same,KmdTTP,wild type HIV-1 RT [6]; Poly rA.dT18 template-primer,3.0 ± 1.1 µM
same,Kcat,wild type HIV-1 RT [6]; [16],0.39 ± 0.6 s⁻¹
Nc1nc2c(ncn2[C@H]2CC[C@@H](COP(=O)(O)OP(=O)(O)OP(=O)(O)O)O2)c(=O)[nH]1 [ddGTP],Ki,HIV-1 RT Q91N+M184V [9]; [17],130 nM
same,IC50,HIV-1 RT Q91N+M184V [9]; [17],285 nM
same,Ki,wild type HIV-1 RT [10]; [17],112 nM
same,IC50,wild type HIV-1 RT [10]; [17],308 nM
same,Ki,HIV-1 RT M184V [11]; [17],403 nM
same,IC50,HIV-1 RT M184V [11]; [17],900 nM
same,Ki,HIV-1 RT Q91A+M184V [12]; [17],418 nM
same,IC50,HIV-1 RT Q91A+M184V [12]; [17],491 nM
same,Ki,HIV-1 RT Q91N [13]; [17],476 nM
same,IC50,HIV-1 RT Q91N [13]; [17],1090 nM
same,Ki,HIV-1 RT Q91A [14]; [17],885 nM
same,IC50,HIV-1 RT Q91A [14]; [17],1240 nM
Cc1cn([C@H]2CC[C@@H](COP(=O)(O)OP(=O)(O)OP(=O)(O)O)O2)c(=O)[nH]c1=O [ddTTP],Ki,HIV-1 RT Q91N+M184V [9]; [18],12 nM
same,IC50,HIV-1 RT Q91N+M184V [9]; [18],36 nM
same,Ki,wild type HIV-1 RT [10]; [18],4 nM
same,IC50,wild type HIV-1 RT [10]; [18],17 nM
same,Ki,HIV-1 RT M184V [11]; [18],18 nM
same,IC50,HIV-1 RT M184V [11]; [18],69 nM
same,Ki,HIV-1 RT Q91A+M184V [12]; [18],45 nM
same,IC50,HIV-1 RT Q91A+M184V [12]; [18],57 nM
same,Ki,HIV-1 RT Q91N [13]; [18],62 nM
same,IC50,HIV-1 RT Q91N [13]; [18],150 nM
same,Ki,HIV-1 RT Q91A [14]; [18],76 nM
same,IC50,HIV-1 RT Q91A [14]; [18],101 nM
